Data on one molecule can be found in BindingDB's records for doi:10.1021/acs.jmedchem.0c02249 (Lundbeck Research Usa, 2021).

Assay [1] deals with T1, P2X purinoceptor 7 (Homo sapiens, UniProt Q99572).
T1 sequence (Q99572 whole entry): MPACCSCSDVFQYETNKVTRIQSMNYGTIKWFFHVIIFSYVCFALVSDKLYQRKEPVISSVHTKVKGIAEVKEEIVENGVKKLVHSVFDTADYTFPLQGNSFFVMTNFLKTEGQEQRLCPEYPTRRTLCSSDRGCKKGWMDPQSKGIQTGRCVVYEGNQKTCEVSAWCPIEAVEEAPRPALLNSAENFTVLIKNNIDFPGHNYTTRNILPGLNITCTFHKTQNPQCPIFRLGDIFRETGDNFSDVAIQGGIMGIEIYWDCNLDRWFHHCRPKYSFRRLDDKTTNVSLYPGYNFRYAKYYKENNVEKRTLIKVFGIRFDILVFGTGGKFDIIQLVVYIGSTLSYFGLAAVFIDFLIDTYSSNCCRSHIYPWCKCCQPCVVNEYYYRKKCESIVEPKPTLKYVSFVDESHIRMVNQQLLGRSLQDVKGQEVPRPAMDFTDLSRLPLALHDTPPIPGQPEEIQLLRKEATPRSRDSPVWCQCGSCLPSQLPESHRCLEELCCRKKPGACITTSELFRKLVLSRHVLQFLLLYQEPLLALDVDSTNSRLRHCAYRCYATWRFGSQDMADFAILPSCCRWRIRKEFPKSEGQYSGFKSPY
As to the kind of experiment: Antagonist activity at human P2X7 receptor expressed in HEK293 cells assessed as inhibition of BzATP-induced calcium-flux measured after 60 mins by FLIPR analysis.

For assay [2], the target named is T2, P2X purinoceptor 7 (Rattus norvegicus, UniProt Q64663).
T2 sequence (Q64663 whole entry): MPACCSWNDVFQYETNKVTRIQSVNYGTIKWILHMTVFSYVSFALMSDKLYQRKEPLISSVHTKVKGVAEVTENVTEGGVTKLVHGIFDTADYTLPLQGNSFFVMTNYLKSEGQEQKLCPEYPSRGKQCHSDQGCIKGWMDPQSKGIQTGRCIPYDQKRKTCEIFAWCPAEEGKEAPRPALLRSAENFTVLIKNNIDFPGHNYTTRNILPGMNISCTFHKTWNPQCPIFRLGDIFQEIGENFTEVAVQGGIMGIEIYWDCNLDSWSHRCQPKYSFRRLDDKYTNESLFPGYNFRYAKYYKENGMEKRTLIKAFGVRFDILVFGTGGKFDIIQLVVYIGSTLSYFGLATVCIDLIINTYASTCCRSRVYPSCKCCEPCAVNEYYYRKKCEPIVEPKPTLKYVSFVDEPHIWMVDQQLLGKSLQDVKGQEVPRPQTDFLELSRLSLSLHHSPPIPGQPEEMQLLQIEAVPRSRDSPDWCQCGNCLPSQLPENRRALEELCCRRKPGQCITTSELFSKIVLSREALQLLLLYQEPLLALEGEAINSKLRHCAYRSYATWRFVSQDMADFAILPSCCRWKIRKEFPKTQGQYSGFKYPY
As to the kind of experiment: Antagonist activity at rat P2X7 receptor expressed in HEK293 cells assessed as inhibition of BzATP-induced calcium-flux measured after 60 mins by FLIPR analysis. The essentials: (§1)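 Stable rat or mouse P2X7 HEK293 cells in HBSS/20 mM HEPES/2.5 mM probenecid/0.05% BSA, pH 7.4, were loaded with Fluo-4 NW (37 °C 30 min, RT 30 min). After 30 min at RT, calcium fluorescence was read by FLIPR; n ≥ 3.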

In assay [3] the target is T3, P2X purinoceptor 7 (Mus musculus, UniProt Q9Z1M0).
T3 sequence (Q9Z1M0 whole entry): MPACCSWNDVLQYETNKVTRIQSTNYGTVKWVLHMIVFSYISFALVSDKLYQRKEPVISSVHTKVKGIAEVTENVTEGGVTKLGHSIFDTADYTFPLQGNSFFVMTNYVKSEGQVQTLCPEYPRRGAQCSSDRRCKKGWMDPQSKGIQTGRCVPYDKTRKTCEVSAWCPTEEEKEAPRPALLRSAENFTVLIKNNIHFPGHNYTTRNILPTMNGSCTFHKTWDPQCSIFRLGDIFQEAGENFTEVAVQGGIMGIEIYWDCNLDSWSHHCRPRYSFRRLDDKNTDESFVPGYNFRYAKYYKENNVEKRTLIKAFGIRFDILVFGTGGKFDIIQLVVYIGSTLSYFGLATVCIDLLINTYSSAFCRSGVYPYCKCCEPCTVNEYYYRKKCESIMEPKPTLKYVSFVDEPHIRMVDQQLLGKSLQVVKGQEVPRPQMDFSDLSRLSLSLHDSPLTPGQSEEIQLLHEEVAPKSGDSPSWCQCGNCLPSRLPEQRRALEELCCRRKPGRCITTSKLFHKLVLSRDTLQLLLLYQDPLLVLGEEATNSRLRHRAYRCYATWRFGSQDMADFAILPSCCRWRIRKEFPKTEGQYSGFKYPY
Kind of assay: Antagonist activity at mouse P2X7 receptor expressed in HEK293 cells assessed as inhibition of BzATP-induced calcium-flux measured after 60 mins by FLIPR analysis. The essentials: as §1

The target of assay [4] is T2, P2X purinoceptor 7. As to the kind of experiment: Displacement of [3H]-A-804598 from rat P2X7 receptor expressed in HEK293 cell membrane by in vitro binding assay. For orientation: Loss of bound radioactivity is the signal in a displacement assay; it reports binding, not function.

In the case of `CCOc1ccc(Nc2ccc(/C(=C3C=C/C(=[N+](/CC)Cc4cccc(S(=O)(=O)[O-])c4)C=C/3C)c3ccc(N(CC)Cc4cccc(S(=O)(=O)O)c4)cc3C)cc2)cc1` [E133], the IC50 – broadly, the point on the concentration scale where inhibition reaches its midpoint – at P2X purinoceptor 7 [1] came out at 5800 nM; at P2X purinoceptor 7 [2], 200 nM; at P2X purinoceptor 7 [3] it was 1300 nM. Also, the affinity on P2X purinoceptor 7 [4], expressed as Ki, was 1000 nM.
